The values below come from the RNAGym collection of RNA variant scans (doi:10.1126/science.aae0568).

This sample holds only a part of the variants without activity.

B1: tRNA (parent)
chain: GUUCCGUUGGCGUAAUGGUAACGCGUCUCCCUCCUAAGGAGAAGACUGCGGGUUCGAGUCCCGUACGGAACG

The variants in this data set derive from B1. Description: yeast fitness relative to wild type (ratio to wild type); higher = fitter; tRNA-Arg(CCU), competitive growth, 37 C, YPD. A digest of the protocol:
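A pool of Saccharomyces cerevisiae strains, each with a tRNA-Arg(CCU) gene variant at the native genomic locus, was competed in YPD at 37°C for 24 hours across six parallel replicates. The variants had been chemically synthesised at a 3% per-site mutation rate over 69 sites, and gene amplicons before and after competition were read by 100-nucleotide paired-end sequencing. Darwinian fitness relative to wild type rested on changes in genotype frequencies. Genotypes required ≥ 100 starting reads, and estimates < 0.5 were set to 0.5.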
C4U A21G C49U: the yeast fitness is 1.01.

For the variant C4U G9A C61G, the yeast fitness turned out to be 0.566.

Consider C4U A37U A70U, for which the yeast fitness is 0.676.

As for C4U G52A G63C, the yeast fitness was found to be 0.595.

For C4U G9A C24G A37C A57U, the yeast fitness stood at 0.543.

C4U C11G G51A U59A C62G: the yeast fitness was ≤ 0.5.

With C4U A14G A36C C46G C61G, the yeast fitness came to 0.544.

On to C4U C22U A42C, for which the yeast fitness was ≤ 0.5.

C4U C5G C31G G50C: the yeast fitness was ≤ 0.5.

Take C4G U8C G48C: the yeast fitness was determined as 0.568.

With C4U G10A C11G A20G C27G A65G, the yeast fitness was ≤ 0.5.

On to C4G G39C A45G A57C A65U C66U, for which the yeast fitness was found to be 0.796.

As to C4U C22U C33U, the yeast fitness is 0.565.

For C4G G52C, the yeast fitness turned out to be 0.655.

In the case of C4U A20G A45U C49U C61U C62G A69C, the yeast fitness is ≤ 0.5.

Take C4U A14C C22U C34U: the yeast fitness was ≤ 0.5.

Take C4U A15C C34A G63C: the yeast fitness was ≤ 0.5.

Regarding C4U A42C C61G A65U, the yeast fitness came to 0.62.

For the variant C4U C24U U54A, the yeast fitness is ≤ 0.5.

Regarding C4U C11U G23C A37U G44A, the yeast fitness is ≤ 0.5.

In the case of C4U U7C G23A A40U A42C C60A, the yeast fitness is ≤ 0.5.

Consider C4U C22A A40C C55G A57C A69U, for which the yeast fitness is ≤ 0.5.

For C4U G12A G39C G44A A57U, the yeast fitness is ≤ 0.5.

With C4U A20U A40U G52A A69U, the yeast fitness was ≤ 0.5.

Turning to C4U U19A G44C U53G, the yeast fitness is ≤ 0.5.

On to C4U C22G G67U, for which the yeast fitness was found to be 0.638.

On to C4U G10C U47C U59A A69U, for which the yeast fitness was ≤ 0.5.

In the case of C4U C22G A36C C62G A70C, the yeast fitness was ≤ 0.5.

C4U C24A A57G G68C: the yeast fitness is ≤ 0.5.

For C4U A40U G68U, the yeast fitness came out at 0.708.

With C4G U13A G18A G52A C55G, the yeast fitness is ≤ 0.5.

For the variant C4U G44A A69C, the yeast fitness worked out at 0.568.

For C4U C11G U16C C34A C60U A69G, the yeast fitness is ≤ 0.5.

In the case of C4U G9C, the yeast fitness came to 0.688.

For C4U G9A, the yeast fitness was 0.927.

C4U C29A: the yeast fitness was 0.691.

As to C4G U7C C33G G52A, the yeast fitness was found to be 0.652.

On to C4G U13G U16C, for which the yeast fitness is 0.566.

With C4G U13G U16A, the yeast fitness was ≤ 0.5.

Turning to C4G U13A U54A, the yeast fitness is ≤ 0.5.

In the case of C4U U13A A14U C29U A37G U59C G68C, the yeast fitness is ≤ 0.5.

As for C4U U16A C61U, the yeast fitness amounted to 0.708.

In the case of C4U C30A C61A A70U, the yeast fitness was 0.536.

For C4U G12A A20G C22U U35A A45C, the yeast fitness is ≤ 0.5.

In the case of C4U G12A C31A A42U, the yeast fitness is ≤ 0.5.

On to C4U C5U C31G A45G, for which the yeast fitness was ≤ 0.5.

Consider C4U G6A, for which the yeast fitness was found to be 0.901.

Take C4G U16C G41C C62U: the yeast fitness was ≤ 0.5.

Turning to C4U U7A A37C, the yeast fitness was ≤ 0.5.

In the case of C4U A20C C55A, the yeast fitness was determined as 0.721.

As to C4U C11G C22G C62U, the yeast fitness is ≤ 0.5.

For the variant C4G G51C U64A, the yeast fitness was ≤ 0.5.

Regarding C4U A36U A40C A65C, the yeast fitness was ≤ 0.5.

As for C4U A36U A40C, the yeast fitness is 0.64.

Consider C4U A20C C22U U47G G67A A69U, for which the yeast fitness was ≤ 0.5.

On to C4G G18C G68A, for which the yeast fitness was ≤ 0.5.

Take C4U C11U G67A A69C: the yeast fitness is ≤ 0.5.

On to C4U U26G, for which the yeast fitness came to 0.912.

With C4U C5G A40G G51C U59A C61A A69U, the yeast fitness is ≤ 0.5.

For C4U C11G C29A U54A A57U, the yeast fitness is ≤ 0.5.

Regarding C4G G48A, the yeast fitness stood at 0.876.

With C4U G12A, the yeast fitness amounted to 1.11.

Regarding C4U U8C A36G A40C G44C, the yeast fitness is ≤ 0.5.

As for C4U U8A U32G U35A C62U A69C, the yeast fitness was ≤ 0.5.

As for C4U G10A A15C A57C C66G, the yeast fitness is ≤ 0.5.

As for C4G U16A G63A, the yeast fitness came out at 0.534.

As to C4G U26A U47G U54C, the yeast fitness is ≤ 0.5.

For the variant C4G G23C C61G, the yeast fitness is ≤ 0.5.

Regarding C4U C29A G58A C61G A70U, the yeast fitness turned out to be 0.548.

C4U C30A C61U: the yeast fitness came out at 0.812.

Turning to C4U C34G A37C, the yeast fitness was 0.539.

With C4G U16C C31U A42G, the yeast fitness was ≤ 0.5.

C4U G6A C34A A70C: the yeast fitness is ≤ 0.5.

For C4U G12A C62U, the yeast fitness was determined as 0.73.

C4G U7G C31U: the yeast fitness was determined as 0.56.

Regarding C4U U16G C66G, the yeast fitness is ≤ 0.5.

As for C4U C31G C55U, the yeast fitness is 0.579.

In the case of C4U C5G C29G C31G A37C, the yeast fitness was 0.627.

In the case of C4U U13C C33U A65G, the yeast fitness turned out to be 0.617.

On to C4U C11U U26G U28C A37G G41A C49G, for which the yeast fitness is ≤ 0.5.

In the case of C4U C27A C30U A37U C60G, the yeast fitness is 0.639.

With C4U U8C G17C C49A, the yeast fitness is ≤ 0.5.

In the case of C4U C11U C22G C61A, the yeast fitness was ≤ 0.5.

As for C4U G6A C34U, the yeast fitness is ≤ 0.5.

For C4G U19C C24U, the yeast fitness turned out to be 0.619.

With C4U G9C C29G C34G C60G, the yeast fitness is ≤ 0.5.

As to C4U C11A A37C C66A, the yeast fitness stood at 0.535.

On to C4U C5A C66U, for which the yeast fitness was found to be 0.61.

In the case of C4U A37C G63A, the yeast fitness came out at 0.593.

As to C4U U7G C34G G51A, the yeast fitness was ≤ 0.5.

In the case of C4U C11G C29A U54A U59G, the yeast fitness was ≤ 0.5.

Turning to C4G G41A, the yeast fitness turned out to be 0.768.

Consider C4U C24G, for which the yeast fitness amounted to 0.591.

Turning to C4U C24U, the yeast fitness is 0.944.

Regarding C4U C27U G39C U47A, the yeast fitness is ≤ 0.5.

On to C4U U7A, for which the yeast fitness was 0.743.

As to C4U C31G C46U, the yeast fitness is 0.921.

Turning to C4U C22G G48A C60G, the yeast fitness is ≤ 0.5.

Regarding C4U C5G C29G C31G A37C C66A, the yeast fitness turned out to be 0.66.

On to C4U C24U A36C C61G, for which the yeast fitness is ≤ 0.5.

As to C4U C27U U47C, the yeast fitness stood at 0.734.

As for C4U G12A U16A G51A U54A, the yeast fitness was ≤ 0.5.

For the variant C4G G25C C46U G50A, the yeast fitness was determined as 0.636.

Take C4U C24A C62U A69U: the yeast fitness was ≤ 0.5.

In the case of C4G U7G C55G, the yeast fitness was ≤ 0.5.

Take C4U C34G U35A A42U: the yeast fitness was ≤ 0.5.

Turning to C4U A15U C30A A40G C66U A70G, the yeast fitness is ≤ 0.5.

Consider C4U U8A G48A C55U, for which the yeast fitness is ≤ 0.5.

As for C4U, the yeast fitness amounted to 0.989.

Take C4U G12A A20G C22U: the yeast fitness turned out to be 0.532.

As for C4U A21C C31A G56C, the yeast fitness is ≤ 0.5.

Turning to C4U G12C U26G C55U A69C, the yeast fitness came to 0.504.

Turning to C4U A15U U28C A57G C61G, the yeast fitness is ≤ 0.5.

With C4U A36C U59A, the yeast fitness was ≤ 0.5.

As for C4U A21G C46A C62U, the yeast fitness was determined as 0.691.

Regarding C4U G18C A57C, the yeast fitness stood at 0.639.

C4U G25A G67C: the yeast fitness amounted to 0.58.

For the variant C4U A15C C30G G56A A69C A70G, the yeast fitness is ≤ 0.5.

For the variant C4U C22U C55U, the yeast fitness came out at 0.544.

Regarding C4U C22U C55G, the yeast fitness is ≤ 0.5.

C4G U59C: the yeast fitness was 0.771.

Consider C4U C5G C29G C31G A37C U54A, for which the yeast fitness is ≤ 0.5.

As for C4U G23C C30G, the yeast fitness was ≤ 0.5.

For C4U A40G, the yeast fitness amounted to 0.997.

In the case of C4U A20U U53C C61U, the yeast fitness turned out to be 0.627.

C4G U28G: the yeast fitness stood at 0.696.

Consider C4G U8C C22G A42C, for which the yeast fitness was ≤ 0.5.

Regarding C4U A43G G68C, the yeast fitness worked out at 0.553.

In the case of C4U G10A A14U C46U, the yeast fitness was ≤ 0.5.

C4U G6A C46G: the yeast fitness came to 0.623.

As to C4G U8C U59G, the yeast fitness was ≤ 0.5.

Regarding C4U G9A C49U G50A, the yeast fitness turned out to be 0.644.

As to C4U G10A U28A A70U, the yeast fitness was ≤ 0.5.

Consider C4G U7G G12C A20U A70U, for which the yeast fitness was ≤ 0.5.

Regarding C4G U26A U32C, the yeast fitness stood at 0.565.

As for C4U C22A A40C, the yeast fitness is ≤ 0.5.

Take C4U G12C C49G: the yeast fitness was found to be 0.533.

For C4G U32C A70U, the yeast fitness was found to be 0.742.

With C4G U13A, the yeast fitness came to 0.874.

For the variant C4U C31U, the yeast fitness came to 0.966.

C4U C29U G48A: the yeast fitness was found to be 0.662.

For the variant C4U A15U U16A G23C A57U A69U, the yeast fitness is ≤ 0.5.

On to C4U C11A G12A U28C G44C, for which the yeast fitness is ≤ 0.5.

C4U C60G G63A: the yeast fitness worked out at 0.706.

C4U C24U U26C G68A: the yeast fitness was ≤ 0.5.

C4G U8G U35C U53G: the yeast fitness was ≤ 0.5.

Regarding C4U C29A C31G A42C A45U, the yeast fitness was ≤ 0.5.

In the case of C4U C24A U26A, the yeast fitness is ≤ 0.5.

Consider C4U A15C A65U A69U, for which the yeast fitness was ≤ 0.5.

Turning to C4U G58C A69U, the yeast fitness came to 0.785.

C4U G9A C22G A42U G56A: the yeast fitness was ≤ 0.5.

On to C4U G23C G51A A69G, for which the yeast fitness worked out at 0.586.

For the variant C4U C11G A20G C34U, the yeast fitness was ≤ 0.5.

Consider C4U U26G C62G, for which the yeast fitness was ≤ 0.5.

C4G G25C: the yeast fitness was 0.982.

Regarding C4U U13A A14U C29U A37G, the yeast fitness turned out to be 0.581.

With C4U A21G C31G C34G, the yeast fitness amounted to 0.596.

In the case of C4U C24A A69U, the yeast fitness came out at 0.601.

On to C4G G50C, for which the yeast fitness came to 0.679.

With C4G U16C C29G A36U A70G, the yeast fitness is ≤ 0.5.

For C4U G23C A40U A42G G58C, the yeast fitness is ≤ 0.5.

Consider C4U G6A A40G A43G C49U, for which the yeast fitness was ≤ 0.5.

For C4G G18A A21G G25A G51C, the yeast fitness is ≤ 0.5.

In the case of C4U A14G C34G, the yeast fitness was ≤ 0.5.

For the variant C4U A20G C29G U32A C62A, the yeast fitness is ≤ 0.5.

As to C4U U7G G56C C60G C66U, the yeast fitness is ≤ 0.5.

On to C4U C46G G63C C66A, for which the yeast fitness was ≤ 0.5.
